# From ChEMBL document CHEMBL2021803, “Antitumor agents. 289. Design, synthesis, and anti-breast cancer activity in vivo of 4-amino-2H-benzo[h]chromen-2-one and 4-amino-7,8,9,10-tetrahydro-2H-benzo[h]chromen-2-one analogues with improved water solubility” (J Nat Prod, 2012)
# The source made the active and inactive calls. No cut-off for these calls is given here.
# Tests used:
# [1] = system: KB; assay: Cytotoxicity against human KB cells after 72 hrs by SRB assay; type: functional, cell-based
# [2] = system: A549; assay: Cytotoxicity against human A549 cells after 72 hrs by SRB assay; type: functional, cell-based
# [3] = system: DU-145; assay: Cytotoxicity against human DU145 cells after 72 hrs by SRB assay; type: functional, cell-based
# [4] = system: SK-BR-3; assay: Cytotoxicity against human SKBR3 cells after 72 hrs by SRB assay; type: functional, cell-based
# [5] = Cytotoxicity against human KBVIN cells after 72 hrs by SRB assay; type: functional, cell-based
# [6] = system: Mus musculus; assay: Induction of apoptosis in Brca/p53 mutant mouse mammary gland assessed as increase in perinuclear localization of cleaved caspase-3 at 0.1 mg, ip administered daily for 10 days by immunohistochemical staining method; type: functional, organism-based
# Method in brief: (§1)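 Wild-type or Brca1/p53 Cre mutant mice (C57BL/6 × 129/Sv), three months old, dosed i.p. daily with 0.1 mg in DMSO/40% PEG/0.9% NaCl (10:30:60 μL), made fresh; vehicle controls. Mammary glands fixed in 4% paraformaldehyde at 4 °C overnight, paraffin-embedded, cut into 5-μm sections. Retrieval by boiling in citrate pH 6.0, then rabbit polyclonal anti-cleaved caspase-3. Read as percentage of positive cells per duct.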
# [7] = system: Mus musculus; assay: Reduction in ductal branching in Brca/p53 mutant mouse at 0.1 mg, ip administered daily for 10 days; type: functional, organism-based
# Method in brief: (§2)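 Three-month-old wild-type or Brca1/p53 Cre mutant mice (mixed C57BL/6 × 129/Sv) given 0.1 mg i.p. daily (DMSO stock […] diluted in 40% PEG and 0.9% NaCl at dosing); vehicle controls. Fourth-pair mammary glands whole-mounted, Carnoy's fixed 3 h, Carmine alum stained overnight. Branching points counted in three random areas totaling about 2 mm².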
# [8] = system: Mus musculus; assay: Induction of apoptosis in Brca/p53 mutant mouse mammary gland assessed as increase in cytoplasmic localization of cleaved caspase-3 at 0.1 mg, ip administered daily for 10 days by immunohistochemical staining method; type: functional, organism-based; method in brief: as §1
# [9] = system: Mus musculus; assay: Reduction in ductal branching in Brca/p53 mutant mouse mammary gland at 0.1 mg, ip administered daily for 10 days by immunostaining technique; type: functional; design: scale not given: the % may be the effect or the level left; conditions: in the assay text read “Carmine alum whole-mount staining” for “immunostaining technique”; method in brief: as §2
# [10] = system: Mus musculus; assay: Antiproliferative activity of Brca/p53 mutant mouse mammary epithelial cells assessed as reduction in DNA synthesis at 0.1 mg, ip administered daily for 10 days by BrdU-based immunostaining method; type: functional, Epithelial cell; design: scale not given: the % may be the effect or the level left
# Method in brief: (§3)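 Three-month-old mice (C57BL/6 × 129/Sv mixed background; wild-type or Brca1/p53 Cre mutant) dosed i.p. daily, 0.1 mg in 10 μL of […] DMSO stock plus 30 μL 40% PEG and 60 μL 0.9% NaCl, made fresh; vehicle controls. Paraffin sections, citrate pH 6.0 microwave retrieval 20 min, anti-BrdU 1:1000, ABC detection; BrdU-positive cells averaged over 15 ducts.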
# [11] = system: Mus musculus; assay: Antiproliferative activity of wild type mouse mammary epithelial cells assessed as reduction in DNA synthesis at 0.1 mg, ip administered daily for 10 days by BrdU-based immunostaining method; type: organism-based, Epithelial cell; conditions: in vivo, 240 h; method in brief: as §3
# [12] = system: Mus musculus; assay: Reduction in ductal branching in wild type mouse mammary gland at 0.1 mg, ip administered daily for 10 days by immunostaining technique; type: functional, organism-based; design: scale not given: the % may be the effect or the level left; conditions: in vivo, 240 h; method in brief: as §2
# [13] = system: Mus musculus; assay: Induction of apoptosis in Brca/p53 mutant mouse mammary gland assessed as increase in cleaved caspase-3 at 0.1 mg, ip administered daily for 10 days by immunohistochemical staining method relative to vehicle-treated control; type: functional; method in brief: as §1
# [14] = Solubility of the compound in water; type: physicochemical
# [15] = system: Mus musculus; assay: Induction of apoptosis in wild type mouse mammary gland assessed as increase in cleaved caspase-3 at 0.1 mg, ip administered daily for 10 days by immunohistochemical staining method relative to vehicle-treated control; type: organism-based; conditions: in vivo, 240 h; method in brief: as §1
Compound,IC50 ([1]; kb),IC50 ([2]; a549),IC50 ([3]; du-145),IC50 ([4]; sk-br-3),IC50 ([5]; kbvin),"IC50 ([1]; Homo sapiens, KB, 72 h)","IC50 ([2]; Homo sapiens, A549, 72 h)","IC50 ([3]; Homo sapiens, DU-145, 72 h)","IC50 ([4]; Homo sapiens, SK-BR-3, 72 h)","IC50 ([5]; Homo sapiens, KBVIN, 72 h)",other results
Nc1ccccc1Nc1cc(=O)oc2c3c(ccc12)CCCC3 [listing 1 of 2 here],7.4 µM,8 µM,> 10 µM,8.7 µM,7 µM,–,–,–,–,–,–
O=c1cc(NC2CCN(Cc3ccccc3)CC2)c2ccc3c(c2o1)CCCC3 [listing 1 of 2 here],–,–,–,–,–,6.5 µM,7 µM,5.8 µM,7.7 µM,6.2 µM,–
Nc1ccccc1Nc1cc(=O)oc2c1ccc1ccccc12 [listing 1 of 2 here],–,–,–,–,–,> 10 µM,> 10 µM,> 10 µM,> 10 µM,> 10 µM,–
CN(C)c1ccc(Nc2cc(=O)oc3c2ccc2ccccc23)cc1 [listing 1 of 2 here],0.47 µM,0.59 µM,0.3 µM,0.27 µM,0.41 µM,–,–,–,–,–,–
O=c1cc(NC2CCN(Cc3ccccc3)CC2)c2ccc3ccccc3c2o1 [listing 1 of 2 here],> 10 µM,–,–,–,9.4 µM,–,–,–,–,–,–
Nc1cccc(Nc2cc(=O)oc3c2ccc2ccccc23)c1 [listing 1 of 2 here],–,–,–,–,–,0.12 µM,0.19 µM,0.15 µM,0.15 µM,0.16 µM,–
CN(C)c1ccc(Nc2cc(=O)oc3c4c(ccc23)CCCC4)cc1 [listing 1 of 2 here],–,–,–,–,–,0.72 µM,0.54 µM,0.47 µM,0.77 µM,0.54 µM,–
Nc1ccc(Nc2cc(=O)oc3c2ccc2ccccc23)cc1 [listing 1 of 3 here],–,–,–,–,–,–,–,–,–,–,Activity [6]: Active; Activity [7]: Active; Activity [8]: Active
Nc1ccccc1Nc1cc(=O)oc2c3c(ccc12)CCCC3 [listing 2 of 2 here],–,–,–,–,–,4.9 µM,5 µM,5 µM,5.2 µM,5.2 µM,–
Nc1ccc(Nc2cc(=O)oc3c2ccc2ccccc23)cc1 [listing 2 of 3 here],0.048 µM,0.054 µM,0.049 µM,0.053 µM,0.047 µM,–,–,–,–,–,–
Nc1ccc(Nc2cc(=O)oc3c2ccc2ccccc23)cc1 [listing 3 of 3 here],–,–,–,–,–,0.054 µM,0.055 µM,0.04 µM,0.038 µM,0.044 µM,Activity [9]: 69%; Activity [10]: 81%; Activity [11]: Non-toxic; Activity [12]: 15%; fold change (FC) [13]: 4.8; solubility [14]: 0.0339 mg/mL; fold change (FC) [15]: 2.1
Nc1cccc(Nc2cc(=O)oc3c2ccc2ccccc23)c1 [listing 2 of 2 here],0.17 µM,0.15 µM,0.18 µM,0.24 µM,0.15 µM,–,–,–,–,–,–
Nc1cccc2c(Nc3cc(=O)oc4c3ccc3ccccc34)cccc12 [listing 1 of 2 here],0.21 µM,0.24 µM,0.18 µM,0.24 µM,0.17 µM,–,–,–,–,–,–
CN(C)c1ccc(Nc2cc(=O)oc3c2ccc2ccccc23)cc1 [listing 2 of 2 here],–,–,–,–,–,0.6 µM,0.43 µM,0.36 µM,0.3 µM,0.35 µM,–
O=c1cc(NC2CCN(Cc3ccccc3)CC2)c2ccc3c(c2o1)CCCC3 [listing 2 of 2 here],9.1 µM,> 10 µM,8.3 µM,9.3 µM,8.3 µM,–,–,–,–,–,–
COc1ccc(Nc2cc(=O)oc3c4c(ccc23)CCCC4)cc1,–,–,–,–,–,0.037 µM,0.049 µM,0.038 µM,0.064 µM,0.046 µM,Activity [9]: 65%; Activity ([10]; Epithelial cell): inactive; Activity [7]: Active; Activity [12]: 15%
Nc1cccc(Nc2cc(=O)oc3c4c(ccc23)CCCC4)c1 [listing 1 of 2 here],–,–,–,–,–,0.44 µM,0.4 µM,0.44 µM,0.48 µM,0.47 µM,–
Nc1ccc(Nc2cc(=O)oc3c4c(ccc23)CCCC4)cc1 [listing 1 of 3 here],–,–,–,–,–,0.056 µM,0.058 µM,0.053 µM,0.074 µM,0.053 µM,Activity [9]: 70%; Activity [12]: 15%; fold change (FC) [13]: 4.5; fold change (FC) [15]: 4
COc1ccc(Nc2cc(=O)oc3c2ccc2ccccc23)cc1,–,–,–,–,–,0.11 µM,0.17 µM,0.11 µM,0.13 µM,0.13 µM,Activity [9]: 75%; Activity [10]: 55%; Activity [11]: Non-toxic; Activity [7]: Active; Activity [12]: 15%; solubility [14]: 0.00069 mg/mL
CN(C)c1ccc(Nc2cc(=O)oc3c4c(ccc23)CCCC4)cc1 [listing 2 of 2 here],0.38 µM,0.44 µM,0.33 µM,0.49 µM,0.39 µM,–,–,–,–,–,–
Nc1ccc(Nc2cc(=O)oc3c4c(ccc23)CCCC4)cc1 [listing 2 of 3 here],0.069 µM,0.062 µM,0.066 µM,0.085 µM,0.065 µM,–,–,–,–,–,–
Nc1ccc(Nc2cc(=O)oc3c4c(ccc23)CCCC4)cc1 [listing 3 of 3 here],–,–,–,–,–,–,–,–,–,–,Activity [6]: Active; Activity ([10]; Epithelial cell): inactive; Activity [7]: Active; Activity [8]: Active
Nc1ccccc1Nc1cc(=O)oc2c1ccc1ccccc12 [listing 2 of 2 here],8.2 µM,9.1 µM,8.7 µM,9.5 µM,9 µM,–,–,–,–,–,–
Nc1cccc2c(Nc3cc(=O)oc4c3ccc3ccccc34)cccc12 [listing 2 of 2 here],–,–,–,–,–,0.16 µM,0.16 µM,0.15 µM,0.2 µM,0.15 µM,–
Nc1cccc(Nc2cc(=O)oc3c4c(ccc23)CCCC4)c1 [listing 2 of 2 here],0.48 µM,0.5 µM,0.34 µM,0.56 µM,0.45 µM,–,–,–,–,–,–
O=c1cc(NC2CCN(Cc3ccccc3)CC2)c2ccc3ccccc3c2o1 [listing 2 of 2 here],–,–,–,–,–,8.3 µM,> 10 µM,> 10 µM,> 10 µM,7.6 µM,–
